Test results published in ChEMBL document CHEMBL4602706, “Natural Product Evodiamine with Borate Trigger Unit: Discovery of Potent Antitumor Agents against Colon Cancer” (ACS Med Chem Lett, 2020).
pIC50: −log10 of the molar value. Active and inactive are the calls of the source. No cut-off for these calls is given here.

Legend:
MCF7 = assay: Antiproliferative activity against human MCF7 cells incubated for 72 hrs by CCK8 assay; type: functional, cell-based; settings: Homo sapiens, MCF7, 72 h; read-out: IC50
How it was run: (§1)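 HCT116, MCF-7 and A549 human cancer cell lines; antiproliferative activity read out by CCK8 assay. Evodiamine derivatives and camptothecin served as positive controls.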

HCT-116 = assay: Antiproliferative activity against human HCT116 cells incubated for 72 hrs by CCK8 assay; type: functional, cell-based; settings: Homo sapiens, HCT-116, 72 h; read-out: IC50; how it was run: as §1
A549 = assay: Antiproliferative activity against human A549 cells incubated for 72 hrs by CCK8 assay; type: functional, cell-based; settings: Homo sapiens, A549, 72 h; read-out: IC50; how it was run: as §1
[1] = target: T1, DNA topoisomerase 1 (Homo sapiens) (UniProt P11387); assay: Inhibition of Top1 (unknown origin) at 500 uM using supercoiled pBR322 plasmid DNA as substrate incubated for 15 mins by PI staining based agarose gel electrophoresis analysis
T1 sequence (whole entry): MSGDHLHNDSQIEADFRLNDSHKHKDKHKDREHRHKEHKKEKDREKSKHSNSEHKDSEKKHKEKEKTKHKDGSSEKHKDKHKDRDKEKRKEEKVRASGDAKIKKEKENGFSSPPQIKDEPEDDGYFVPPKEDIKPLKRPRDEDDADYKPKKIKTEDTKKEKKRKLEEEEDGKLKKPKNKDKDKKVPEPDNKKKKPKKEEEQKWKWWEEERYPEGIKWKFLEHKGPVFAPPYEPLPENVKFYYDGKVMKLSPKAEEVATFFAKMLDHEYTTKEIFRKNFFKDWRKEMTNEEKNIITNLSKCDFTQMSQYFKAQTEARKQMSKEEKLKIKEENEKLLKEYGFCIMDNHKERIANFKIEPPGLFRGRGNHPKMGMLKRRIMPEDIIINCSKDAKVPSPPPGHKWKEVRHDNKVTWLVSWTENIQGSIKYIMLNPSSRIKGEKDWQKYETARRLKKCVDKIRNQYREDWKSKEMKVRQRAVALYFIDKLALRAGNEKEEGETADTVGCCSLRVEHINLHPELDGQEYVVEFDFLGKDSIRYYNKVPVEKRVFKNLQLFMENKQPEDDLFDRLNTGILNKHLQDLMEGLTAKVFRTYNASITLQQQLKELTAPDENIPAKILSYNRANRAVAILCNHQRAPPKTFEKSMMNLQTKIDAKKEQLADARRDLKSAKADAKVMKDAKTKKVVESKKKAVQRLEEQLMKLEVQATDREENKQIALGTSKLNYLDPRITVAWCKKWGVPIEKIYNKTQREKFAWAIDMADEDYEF
How it was run: (§2)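 Top1 inhibition tested at 500, 250 and 125 μM, and over 27.9 to 250 μM for selected compounds.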

[2] = Drug metabolism in human HCT116 cells assessed as 3-Fluoro-10-hydroxy-14-methyl-8,13,13b,14-tetrahydro-7H-indolo[2',3':3,4]pyrido[2,1-b]quinazolin-5-one release by measuring retention time incubated for 8 hrs by UPLC-QTOF/MS analysis; type: ADME, cell-based; settings: hct-116, 8 h
How it was run: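 Compounds incubated with HCT116 cells; culture media analysed by HPLC after 8, 48 and 72 h. Relative release rate taken from relative peak areas; parent and product identified by retention time.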

[3] = Metabolic stability in mouse liver microsomes assessed as half life at 1 uM preincubated with compound followed by NADPH addition measured upto 45 mins by LC-MS/MS analysis; type: ADME, Microsome
How it was run: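 In vitro stability in liver microsomes; terminal half-life determined.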

[4] = target: T1, DNA topoisomerase 1 (Homo sapiens); assay: Inhibition of Top1 (unknown origin) at 125 uM using supercoiled pBR322 plasmid DNA as substrate incubated for 15 mins by PI staining based agarose gel electrophoresis analysis; how it was run: as §2
[5] = Inhibition of porcine brain tubulin polymerization measured at 1 min interval for 15 to 30 mins by spectrophotometric method; design: species or system Sus scrofa
[6] = target: T2, DNA topoisomerase II (Homo sapiens) (UniProt P11388+Q02880); assay: Inhibition of Top2 (unknown origin) at 50 uM using supercoiled pBR322 plasmid DNA as substrate incubated for 30 mins by PI staining based agarose gel electrophoresis analysis; type: protein assay
[7] = target: T2, DNA topoisomerase II (Homo sapiens); assay: Inhibition of Top2 (unknown origin) using supercoiled pBR322 plasmid as substrate incubated for 30 mins by PI staining based agarose gel electrophoresis analysis; type: protein assay

Row | pIC50 (MCF7) | pIC50 (HCT-116) | pIC50 (A549) | inhibition [1] | half-life at 1 µM [3] | inhibition [4] | pIC50 [5] | inhibition [6] | inhibition [7] | SMILES | Retention_time [2]
1 | 6.80 | 7.00 | 6.41 |  |  |  |  |  |  | CN1c2ccccc2C(=O)N2CCc3c([nH]c4ccc(OCc5ccc(B6OC(C)(C)C(C)(C)O6)cc5)cc34)C21 (centres undefined) | 
2 | 6.80 | 7.16 | 7.00 | Active |  |  |  |  |  | CN1c2ccccc2C(=O)N2CCc3c([nH]c4ccc(B(O)O)cc34)C21 (centres undefined) | 
3 | 7.51 | 7.57 | 7.54 | Active | 3.69 min |  |  |  |  | CN1c2ccc(F)cc2C(=O)N2CCc3c([nH]c4ccc(O)cc34)C21 (centres undefined) | 7.3 min
4 | 5.11 | 5.66 | 5.65 |  |  |  |  |  |  | CN1c2ccc(F)cc2C(=O)N2CCc3c(n(C(=O)OC(C)(C)C)c4ccc(OCc5ccc(B6OC(C)(C)C(C)(C)O6)cc5)cc34)C21 (centres undefined) | 
5 | 6.85 | 7.28 | 6.89 | Active |  | Active | 4.59 | Active |  | CN1c2ccccc2C(=O)N2CCc3c([nH]c4ccc(OC(=O)OCc5ccc(B(O)O)cc5)cc34)C21 (centres undefined) | 
6 | 5.62 | 5.31 | 5.67 |  |  |  |  |  |  | CN1c2ccc(F)cc2C(=O)N2CCc3c(n(C(=O)OC(C)(C)C)c4ccc(OCc5ccc(B(O)O)cc5)cc34)C21 (centres undefined) | 
7 |  |  |  |  |  |  |  |  | Active | COc1cc([C@@H]2c3cc4c(cc3[C@@H](O[C@@H]3O[C@@H]5CO[C@@H](C)O[C@H]5[C@H](O)[C@H]3O)[C@H]3COC(=O)[C@H]23)OCO4)cc(OC)c1O | 
8 | 6.41 | 6.66 | 6.77 |  |  |  |  |  |  | CN1c2ccccc2C(=O)N2CCc3c([nH]c4ccc(B5OC(C)(C)C(C)(C)O5)cc34)C21 (centres undefined) | 
9 | 6.96 | 6.92 | 7.13 | Active |  | Active |  | Active |  | CN1c2ccccc2C(=O)N2CCc3c([nH]c4ccc(OCc5ccc(B(O)O)cc5)cc34)C21 (centres undefined) | 

Row | SMILES | pIC50 (MCF7) | pIC50 (HCT-116) | pIC50 (A549) | inhibition [1] | half-life at 1 µM [3] | inhibition [4] | pIC50 [5] | inhibition [6] | inhibition [7] | Retention_time [2]
10 | CC[C@@]1(O)C(=O)OCc2c1cc1n(c2=O)Cc2cc3ccccc3nc2-1 [CAMPTOTHECIN] | 7.08 | 8.05 | 7.41 |  |  |  |  |  |  | 
